Only some compounds are listed: those with a hit (about 2% of all), similar ones and a draw of the others.
HSV augment – enhancers of HSV replication in host cells, fold increase, host cell viability; HSV replication augmentation in cells; maximum fold increase; 220,000 compounds, 0.005% hits; in the data active = maximum fold increase above about 1.5; inconclusive = no clear call, values can overlap the other calls; tested in PC3 cells
Dynein cargo inh – inhibitors of GR-EGFP nuclear translocation, primary screen, dynein cargo transport inhibitor project, imaging, high-content, 3617.4 mouse cells. test concentration mostly 20 µM; stimulated with dexamethasone, 1 µM; stronger effect = lower value. z-score, hits read low. 220,000 compounds, 0.47% hits;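 active = plate z-score of nuclear minus cytoplasmic receptor signal below a set negative limit, without overly bright fluorescence or cell loss, cut at about -3.5 in these data, passing the limit was not always enough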;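 note: z-score of nuclear minus cytoplasmic ring GR-EGFP intensity difference per well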
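Buffer or medium: tet-free, stripped-serum medium; reagent: dexamethasone at 1.0 µM final, 30 min; incubation: 48 h induction, 1 h compound, 30 min dex at 37 °C; measured by: formaldehyde fixation, Hoechst nuclear stain, 10x automated fluorescence imaging; read-out: nuclear-to-cytoplasmic GR-EGFP distribution per well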
Furin inh – human furin inhibitors, primary screen, biochemical, fluorescence intensity; P09958; purified furin, fluorogenic substrate cleavage; inhibition, % at 20 µM or 30 µM; 220,000 compounds, 0.061% hits; AID 463115, 2010; in the data active = inhibition above about 25%
Target sequence (P09958 108-714 limits assumed): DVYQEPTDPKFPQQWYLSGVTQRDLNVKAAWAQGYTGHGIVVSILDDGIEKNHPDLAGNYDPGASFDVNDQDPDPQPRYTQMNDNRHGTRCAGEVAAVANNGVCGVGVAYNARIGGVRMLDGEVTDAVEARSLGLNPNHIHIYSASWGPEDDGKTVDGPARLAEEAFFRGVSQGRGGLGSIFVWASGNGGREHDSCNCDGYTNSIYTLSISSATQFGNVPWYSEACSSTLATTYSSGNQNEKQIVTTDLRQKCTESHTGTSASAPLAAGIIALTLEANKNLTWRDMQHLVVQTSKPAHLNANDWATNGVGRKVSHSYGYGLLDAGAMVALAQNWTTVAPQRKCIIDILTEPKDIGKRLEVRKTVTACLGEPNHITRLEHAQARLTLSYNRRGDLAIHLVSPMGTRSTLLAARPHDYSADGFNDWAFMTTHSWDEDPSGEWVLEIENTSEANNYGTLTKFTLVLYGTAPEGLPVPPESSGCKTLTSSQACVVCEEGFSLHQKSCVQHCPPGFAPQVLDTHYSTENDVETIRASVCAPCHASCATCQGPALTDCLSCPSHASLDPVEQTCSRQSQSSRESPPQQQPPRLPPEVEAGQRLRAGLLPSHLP
Insulin prom up – insulin promoter activators in MIN6 cells, imaging, high-content screening, mouse beta cells | MIN6 insulin promoter-GFP reporter; stronger effect = higher value | z-score at 5 µM | 190,000 compounds, 0.3% hits | AID 1625, 2009;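 active = z-score above 3 at 5 µM with at least 500 cells counted in the well; inconclusive = wells under 500 cells, flagged as cytotoxic or low count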
Insulin prom inh – inhibitors of insulin promoter-driven GFP, primary screen, imaging, TRM-6 cells (human fetal islet line), eGFP reporter, cell count; reporter expression induced with tamoxifen; inhibition, % at 2 µM; 130,000 compounds, 0.9% hits; AID 1273, 2008;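 active = inhibition above the mean plus 3 SD, with well images judged a real hit on visual review, cut at about 60% in these data, passing the limit was not always enough; inconclusive = inhibition over the cutoff but images rejected on review; inactive = inhibition not above the cutoff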
Autophagy HCS – autophagy modulators in MEF cells, primary screen, imaging, high-content, MEF GFP-LC3 | calls only at 10 µM (by protocol) | 190,000 compounds, 0.98% hits | MEF GFP-LC3 puncta imaging; test concentration mostly 10 µM;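 active = percentage of spot-positive cells more than 3 SD above its plate mean, without a fluorescence outlier flag or 80% toxicity; inconclusive = no clear call, values can overlap the other calls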;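 note: spot-positive cell cutoff set from DMSO-treated cells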
The depositor's hits bear a star.

What do the screens show for `Cc1oc(/N=C/c2cccc3ccccc23)c(C#N)c1C`?
HSV augment: inactive; Dynein cargo inh: -0.137; Furin inh: -24.1; Insulin prom up: -0.3; Insulin prom inh: 15.2; Autophagy HCS: inactive

Results for Cc1c(/C=N/Nc2ccc([N+](=O)[O-])cn2)c2ccccc2n1Cc1ccccc1 ?
HSV augment: inactive; Dynein cargo inh: 0.112; Furin inh: -14.2; Insulin prom up: 1.38

How did CC1CN(CCCCOc2ccc(F)cc2)CC(C)O1 (stereo not given) do in these assays?
HSV augment: inactive; Dynein cargo inh: 0.493; Furin inh: -27.7; Insulin prom up: 0.52; Autophagy HCS: inactive

What do the screens show for `Cc1ccc(Cn2ncc(Cl)c(Cl)c2=O)cc1`?
HSV augment: inactive; Dynein cargo inh: -3.3; Furin inh: -3.0; Insulin prom up: -0.04; Insulin prom inh: -68.0; Autophagy HCS: inactive

Results for CC(C)CSc1nsc(N)n1 ?
HSV augment: inactive; Dynein cargo inh: -0.316; Furin inh: -6.3; Insulin prom up: -0.13; Insulin prom inh: 85.7*; Autophagy HCS: inactive

How did O=C(O)CNC(=S)N(Cc1ccccc1)Cc1cccnc1 do in these assays?
HSV augment: inactive; Dynein cargo inh: -0.294; Furin inh: -18.6; Insulin prom up: 0.31; Autophagy HCS: active

Results for O=C(Cc1c2ccccc2nc2ccccc12)c1ccccc1 ?
HSV augment: inactive; Dynein cargo inh: -0.363; Furin inh: -21.4; Insulin prom up: 0.04; Insulin prom inh: 61.1*; Autophagy HCS: inactive

Results for C=CCc1ccc(O)c(-c2ccc(O)c(CC=C)c2)c1 ?
HSV augment: inactive; Dynein cargo inh: 0.28; Furin inh: -14.2; Insulin prom up: -0.47; Autophagy HCS: inactive

Results for O=C(Cc1ccc(Cl)cc1)c1c[nH]c(C(=O)NCCCn2ccnc2)c1 ?
HSV augment: inactive; Dynein cargo inh: 0.827; Furin inh: -13.2; Insulin prom up: 0.12; Insulin prom inh: -109.1; Autophagy HCS: inactive

Results for Cc1cnc(NC(=O)CCCc2nc3ccccc3s2)s1 ?
HSV augment: inactive; Dynein cargo inh: -0.422; Furin inh: -11.0; Insulin prom up: -0.37; Insulin prom inh: 2.9; Autophagy HCS: active

How did CN(C)c1ccc(/C=C2\SC(=O)N(CC(O)Cn3c4ccccc4c4ccccc43)C2=O)cc1 (stereo not given) do in these assays?
HSV augment: inconclusive; Dynein cargo inh: -0.665; Furin inh: -13.3; Autophagy HCS: active

Results for O=c1[nH]c(NC2CCCCC2)c([N+](=O)[O-])c(=O)[nH]1 ?
HSV augment: inactive; Dynein cargo inh: 0.355; Furin inh: -12.8; Insulin prom up: 0.06; Insulin prom inh: -16.7; Autophagy HCS: inactive

Results for CN(C)c1ccc(/C=C2/SC(=O)N(CCN=C3NS(=O)(=O)c4ccccc43)C2=O)cc1 ?
HSV augment: inactive; Dynein cargo inh: -0.951; Furin inh: -17.6; Insulin prom up: 1.19; Autophagy HCS: inactive

What do the screens show for `CC1=C/C(=N\OS(=O)(=O)c2ccccc2)C(C(C)C)=CC1=O`?
Dynein cargo inh: -4.72*; Furin inh: -15.2; Insulin prom up: inconclusive; Insulin prom inh: -316.7; Autophagy HCS: inactive

How did Cc1ccc(-c2nnn(CC(=O)N(C)C3CCCCC3)n2)o1 do in these assays?
HSV augment: inactive; Dynein cargo inh: 0.149; Furin inh: -18.3; Insulin prom up: -0.13; Insulin prom inh: 73.7*; Autophagy HCS: inactive

What do the screens show for `O=C(CN1CCN(Cc2ccccc2Cl)C1=O)NCc1ccccn1`?
HSV augment: inactive; Dynein cargo inh: 0.28; Furin inh: -18.4; Insulin prom up: 0.34

What do the screens show for `CCn1c(=O)c([N+](=O)[O-])c(NCC2CCCO2)c2ccccc21` (stereo not given)?
HSV augment: inactive; Dynein cargo inh: -0.523; Furin inh: -8.2; Insulin prom up: -0.21

Results for Cn1c(SCC(=O)O)nnc1C1CCCCC1 ?
HSV augment: inactive; Dynein cargo inh: -0.953; Furin inh: -18.3; Insulin prom up: 0.01; Insulin prom inh: 83.3*; Autophagy HCS: inactive

Results for O=C(CN1CCCCCC1)Nc1ccc(S(=O)(=O)N2CCOCC2)cc1 ?
HSV augment: inactive; Dynein cargo inh: -0.548; Furin inh: -23.2; Autophagy HCS: inactive

Results for Cc1c(C(=O)Nc2ccc(F)cc2)oc2ccc(S(=O)(=O)N3CC(C)CC(C)C3)cc12 (stereo not given) ?
HSV augment: inactive; Dynein cargo inh: 0.389; Furin inh: -20.0; Insulin prom up: -0.94; Insulin prom inh: 71.0*; Autophagy HCS: inactive

What do the screens show for `CC(C)CCn1c2ccccc2c2cc(CC(N)=O)ccc21`?
HSV augment: inactive; Dynein cargo inh: -0.274; Furin inh: -7.3

What do the screens show for `CCCCCC(=O)N(CN1C(=O)CCC1=O)c1ccccc1`?
HSV augment: inactive; Dynein cargo inh: -0.304; Furin inh: 31.5*; Insulin prom up: 0.08; Insulin prom inh: -10.0; Autophagy HCS: inactive

Results for COc1ccccc1NC(=O)/C=C\C(=O)O ?
HSV augment: inactive; Dynein cargo inh: 1.41; Furin inh: -24.2; Insulin prom up: 0.08; Insulin prom inh: 100.0*; Autophagy HCS: inactive

What do the screens show for `CC(=O)Nc1ccccc1C(=O)C(=O)NCCc1ccccc1`?
HSV augment: inactive; Dynein cargo inh: -0.337; Furin inh: -29.0; Insulin prom up: -0.5; Insulin prom inh: -20.0; Autophagy HCS: inactive

How did O=C(NCCN1CCCCCC1)C1CCCN1S(=O)(=O)c1cccc2nsnc12 (stereo not given) do in these assays?
HSV augment: inactive; Dynein cargo inh: 0.917; Furin inh: -9.3; Insulin prom up: 0.28

How did Cn1ncc2c1ncn1nc(CCc3ccccc3)nc21 do in these assays?
HSV augment: inactive; Dynein cargo inh: -1.02; Furin inh: -29.3; Insulin prom up: 3.58*; Autophagy HCS: inactive

What do the screens show for `CCOC(=O)c1cc(CC)sc1/N=C/c1c(O)ccc2ccccc12`?
HSV augment: inactive; Dynein cargo inh: 1.17; Furin inh: -13.2; Insulin prom up: 0.01; Insulin prom inh: 36.7; Autophagy HCS: inactive

How did O=C(Nc1ccc(F)cc1)c1nsc(Cl)c1Cl do in these assays?
HSV augment: inactive; Dynein cargo inh: 0.126; Furin inh: -20.5; Insulin prom up: 0.48; Insulin prom inh: 0.0; Autophagy HCS: inactive

How did O=C1CCN(CCc2ccccc2)CCN1[C@H](CSc1ccc(Br)cc1)c1ccccc1 do in these assays?
HSV augment: inactive; Dynein cargo inh: -0.228; Furin inh: -30.1

Compound activity deposited in PubChem BioAssay by several laboratories.
